For data set [1], the system named is Mus musculus. As to the kind of experiment: The in vivo tissue distribution of mouse liver with Propranolol administration after 90 min, value was fractional dose per fractional body weight of the organ. It is filed as ADME, organism-based. The note with it: 1.5 h. In short, it runs like this:
(§1)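 Male CF-1 mice (25–30 g), given 2 mg sodium pentobarbital ip 30 min before tracer. Blocked groups received propranolol iv by tail vein, 0.1 mL of 1 mg/mL. About 30 min later, 0.1 mL of [18F]tracer (1–2 mCi/mL) was injected by tail vein. Mice were killed by cervical dislocation at set times, and organs were weighed and counted. Uptake is %ID/g × body weight/100, average ± SD; n=5 for heart, brain, blood, lung, kidney, liver and bone.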

Data set [2] deals with Mus musculus. As to the kind of experiment: The in vivo tissue distribution of mouse heart with Propranolol administration after 40 min, value was fractional dose per fractional body weight of the organ. It is filed as ADME, organism-based. An outline of the steps:
(§2)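 Male CF-1 mice (25–30 g), anesthetised with 2 mg sodium pentobarbital ip 30 min before tracer. Where blocked, propranolol iv via tail vein (0.1 mL of […]; […]) about 30 min before tracer. Tracer given by tail vein, 0.1 mL at 1–2 mCi/mL. Mice killed by cervical dislocation at set times, organs weighed and counted. %ID/g × body weight/100 gives unitless uptake. Heart, brain, blood, lung, kidney, liver and bone n=5; average ± SD.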

In data set [3] the test system is Mus musculus. In words: The in vivo tissue distribution of mouse heart without Propranolol preadministration in 40 min, value was fractional dose per fractional body weight of the organ.
In data set [4] the test system is Mus musculus. In words: The in vivo tissue distribution of mouse brain with Propranolol administration after 10 min, value was fractional dose per fractional body weight of the organ. It is filed as ADME, organism-based. An outline of the steps:
as §2

For data set [5], the system named is Mus musculus. In words: The in vivo tissue distribution of mouse liver with Propranolol administration after 10 min, value was fractional dose per fractional body weight of the organ. It is filed as ADME, organism-based. In short, it runs like this:
as §1

As to `CC(C[18F])NC[C@H](O)COc1cccc2[nH]c3ccccc3c12` (stereo not given in full), the Dose/organ in the data set on Mus musculus [1] is 1.39; with Mus musculus [2] it was 0.51; in the data set on Mus musculus [3] it was 0.77; in the data set on Mus musculus [4], 1.23; in the data set with Mus musculus [5], 2.89.

Take `CC(C[18F])NC[C@@H](O)COc1cccc2[nH]c3ccccc3c12` (stereo not given in full): the Dose/organ in the data set on Mus musculus [1] turned out to be 1.17; in the data set on Mus musculus [2], 0.73; in the data set with Mus musculus [3], 0.76; with Mus musculus [4], 1.04; with Mus musculus [5] it was 3.14.
